Experimental data as given in ChEMBL document CHEMBL1157350, “The structure-activity relationship study on 2-, 5-, and 6-position of the water soluble 1,4-dihydropyridine derivatives blocking N-type calcium channels” (Bioorg Med Chem Lett, 2008).
pIC50: −log10 of the molar value. Values after ≈ are worked out from the molar mass of the structure shown.

Key:
[1] = Inhibition of voltage-dependent N-type calcium channel in human IMR32 cells assessed as effect on calcium influx; type: cell-based; settings: IMR-32
[2] = Distribution coefficient, log D of the compound; type: physicochemical; settings: octanol/water
In short: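 Calculated logD at pH 7.4 (PrologD).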

[3] = Aqueous solubility of the compound; type: physicochemical; settings: buffer
In short: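 Aqueous suspension left overnight, centrifuged at 10,000 rpm for 5 min; supernatant diluted and quantified by HPLC.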

[4] = molecular target: Voltage-gated L-type calcium channel (Rattus norvegicus, UniProt P22002+Q02485+P27732); assay: Inhibition of voltage-dependent L-type calcium channel in rat thoracic aorta ring assessed as effect on high K+ induced contraction by Magnus method; type: tissue-based
Rattus norvegicus = organism: Rattus norvegicus; assay: Inhibition of voltage-dependent N-type calcium channel in rat superior cervical ganglion neurons assessed as effect on Ba2+ current at holding potential of -60 mV at 10 uM by electrophysiology; type: tissue-based

| SMILES | pIC50 [1] | logD [2] | solubility [3] | IC50 [4] | inhibition (Rattus norvegicus) |
| --- | --- | --- | --- | --- | --- |
| COCCOC(=O)C1=C(C)NC(C)=C(C(=O)OC/C=C/c2ccccc2)C1c1cccc([N+](=O)[O-])c1 (stereo unspecified) [CILNIDIPINE] | 5.80 |  |  |  |  |
| CC1=C(C(=O)O)C(c2cccc([N+](=O)[O-])c2)C(C(=O)OC/C=C/c2ccccc2)=C(C)N1 (stereo unspecified) | 5.46 |  |  |  |  |
| COc1ccccc1/C=C/COC(=O)C1=C(C(OC)OC)NC(C)=C(C(=O)O)C1c1cccc(Cl)c1 (stereo unspecified) | 5.60 | 1.2 | 10.2 mg/mL (≈ 19.8 mM) | 5.9 µM |  |
| COC(OC)C1=C(C(=O)OC/C=C/c2ccccc2)C(c2cccc(Cl)c2)C(C(=O)O)=C(C)N1 (stereo unspecified) | 5.52 | 1.29 | > 15 mg/mL | 8.1 µM | 85% |
| CC1=NC(C)=C(C(=O)O)C(c2cccc(Cl)c2)/C1=C(\O)OC/C=C/c1ccccc1 (stereo unspecified) | 6.00 |  |  |  |  |
| COC(OC)C1=C(C(=O)O)C(c2cccc(Cl)c2)C(C(=O)OC/C=C/c2ccccc2)=C(C)N1 (stereo unspecified) | 5.41 |  |  | 1.3 µM |  |
| CN[C@@H](CC(C)C)C(=O)NCCCC(c1ccc(F)cc1)c1ccc(F)cc1 |  |  |  |  | 83% |
| CCC1=C(C(=O)OC/C=C/c2ccccc2)C(c2cccc(Cl)c2)C(C(=O)O)=C(C)N1 (stereo unspecified) | 6.09 |  |  | 0.007 µM |  |
| COc1ccc(/C=C/COC(=O)C2=C(C(OC)OC)NC(C)=C(C(=O)O)C2c2cccc(Cl)c2)cc1 (stereo unspecified) | 5.68 |  |  | 0.54 µM |  |
| CC1=C(C(=O)O)C(c2cccc(Cl)c2)C(C(=O)OC/C=C/c2ccccc2)=C(C#N)N1 (stereo unspecified) | 5.24 |  |  | 2 µM |  |
| COC(OC)C1=C(C(=O)OC/C=C/c2ccc(Cl)cc2)C(c2cccc(Cl)c2)C(C(=O)O)=C(C)N1 (stereo unspecified) | 5.77 |  |  | 1.4 µM |  |
| COc1cccc(/C=C/COC(=O)C2=C(C(OC)OC)NC(C)=C(C(=O)O)C2c2cccc(Cl)c2)c1 (stereo unspecified) | 5.52 |  |  | 4.4 µM |  |
| CC1=C(C(=O)O)C(c2cccc(Cl)c2)C(C(=O)OCCC(c2ccccc2)c2ccccc2)=C(C(F)(F)F)N1 (stereo unspecified) | 5.77 | 3.51 | 3.5 mg/mL (≈ 6.3 mM) |  |  |
| COC(OC)C1=C(C(=O)OC/C=C/c2cccc(Cl)c2)C(c2cccc(Cl)c2)C(C(=O)O)=C(C)N1 (stereo unspecified) | 5.85 |  |  | 1 µM |  |
| COC(OC)C1=C(C(=O)OC/C=C/c2ccc(F)cc2)C(c2cccc(Cl)c2)C(C(=O)O)=C(C)N1 (stereo unspecified) | 5.74 |  |  | 2 µM |  |
| COC(OC)C1=C(C(=O)OC/C=C/c2ccc(C(F)(F)F)cc2)C(c2cccc(Cl)c2)C(C(=O)O)=C(C)N1 (stereo unspecified) | 5.70 |  |  | 3.2 µM |  |
| COC(OC)C1=C(C(=O)OC/C=C/c2ccccc2Cl)C(c2cccc(Cl)c2)C(C(=O)O)=C(C)N1 (stereo unspecified) | 5.74 |  |  | 0.7 µM |  |
